The results in this text go back to ChEMBL document CHEMBL2396597, “Synthesis and evaluation of novel orally active p53-MDM2 interaction inhibitors” (Bioorg Med Chem, 2013).

Data set [1] is described as follows: Metabolic stability in mouse liver microsomes assessed as compound remaining at 1 uM after 30 mins by LC-MS/MS analysis. It counts as ADME, Microsome. As to conditions: read-out: Stability. The procedure, abridged:
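Compound at 1 μM final was incubated with mouse hepatic microsomes (0.5 mg/mL protein) in sodium phosphate buffer pH 7.4 at 37°C. Reaction was started with an NADPH-generating system and stopped with MeOH after 30 min. Samples were centrifuged, and loss of parent was measured by LC-MS/MS as % remaining.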
Background: Liver microsomes are vesicles of endoplasmic reticulum, rich in cytochrome P450 enzymes.

A short description of data set [2]: Drug uptake in tumor of NOD/SCID mouse xenografted with human MV4-11 cells at 100 mg/kg, po measured at 6 hrs by LC-MS/MS analysis. It counts as ADME, organism-based, Neoplasm. More on the design: dose 100 mg/kg, route oral. To be noted: read-out: Drug uptake. An outline of the steps: (§1)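 Tumor-bearing mice were given 100 mg/kg orally, suspended in Japanese Pharmacopoeia First Fluid (pH 1.2). Tumors were collected at 1, 2, 4, 6 and 24 h after dosing and homogenized. Tumor drug concentration was quantified by LC/MS/MS on an ODS column.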
On the technique in general: Xenograft models place foreign cells or tissue in a host animal.

Data set [3] can be described thus: Drug uptake in tumor of NOD/SCID mouse xenografted with human MV4-11 cells at 100 mg/kg, po measured at 4 hrs by LC-MS/MS analysis. In kind it is ADME, organism-based, Neoplasm. On the set-up: dose 100 mg/kg, route oral. As to conditions: read-out: Drug uptake. The procedure, abridged: as §1
A short description of data set [4]: Drug uptake in tumor of NOD/SCID mouse xenografted with human MV4-11 cells at 100 mg/kg, po measured at 2 hrs by LC-MS/MS analysis. It counts as ADME, organism-based, Neoplasm. On the set-up: dose 100 mg/kg, route oral. To be noted: read-out: Drug uptake. The procedure, abridged:
as §1

Data set [5] is described as follows: Drug uptake in tumor of NOD/SCID mouse xenografted with human MV4-11 cells at 100 mg/kg, po measured at 1 hr by LC-MS/MS analysis. In kind it is ADME, organism-based, Neoplasm. On the set-up: dose 100 mg/kg, route oral. To be noted: read-out: Drug uptake. The procedure, abridged: as §1
Data set [6] can be described thus: Plasma concentration in NOD/SCID mouse at 100 mg/kg, po measured at 6 hrs. It counts as ADME, organism-based. More on the design: dose 100 mg/kg, route oral.
Data set [7] in a line: Plasma concentration in NOD/SCID mouse at 100 mg/kg, po measured at 24 hrs. In kind it is ADME, organism-based. More on the design: dose 100 mg/kg, route oral.
Data set [8] can be described thus: Plasma concentration in NOD/SCID mouse at 100 mg/kg, po measured at 4 hrs. In kind it is ADME, organism-based. More on the design: dose 100 mg/kg, route oral.
The nature of data set [9]: Plasma concentration in NOD/SCID mouse at 100 mg/kg, po measured at 1 hr. In kind it is ADME, organism-based. On the set-up: dose 100 mg/kg, route oral.
The nature of data set [10]: Plasma concentration in NOD/SCID mouse at 100 mg/kg, po measured at 2 hrs. In kind it is ADME, organism-based. On the set-up: dose 100 mg/kg, route oral.
Data set [11] can be described thus: AUC in NOD/SCID mouse at 100 mg/kg, po. It counts as ADME, organism-based. More on the design: dose 100 mg/kg, route oral. To be noted: plasma.
Data set [12] can be described thus: Drug uptake in tumor of NOD/SCID mouse xenografted with human MV4-11 cells at 100 mg/kg, po measured at 24 hrs by LC-MS/MS analysis. It counts as ADME, organism-based, Neoplasm. As to conditions: read-out: Drug uptake. More on the design: dose 100 mg/kg, route oral. The procedure, abridged: as §1

With `CC[C@@H]1CC[C@@H](C(=O)N2CCN(C)[C@@H](C)C2)N1C(=O)C1=C(C(C)C)N2C(=N[C@@](C)(c3ccc(Cl)cc3)[C@H]2c2ccc(Cl)cc2)S1`, in data set [1], the remaining at 0.5 h, 1 µM is 69%.

Regarding `CC(C)C1=C(C(=O)N2[C@H](C)CC[C@H]2C(=O)N2CCN(C)CC2)SC2=N[C@@](C)(c3ccc(Cl)cc3)[C@@H](c3ccc(Cl)cc3)N21`, the remaining at 0.5 h, 1 µM in [1] was determined as 25%.

In the case of `CC[C@@H]1CC[C@@H](C(=O)N2CCN(C(C)=O)CC2)N1C(=O)C1=C(C(C)C)N2C(=N[C@@](C)(c3ccc(Cl)cc3)[C@H]2c2ccc(Cl)cc2)S1`, the remaining at 0.5 h, 1 µM in [1] was determined as 38%.

Turning to `CC(=O)N1CCN(C(=O)[C@@H]2CC[C@@H](C)N2C(=O)C2=C(C(C)C)N3C(=N[C@@](C)(c4ccc(Cl)cc4)[C@H]3c3ccc(Cl)cc3)S2)C[C@H]1C`, the remaining at 0.5 h, 1 µM in data set [1] was determined as 55%.

Consider `CC(=O)N1CCN(C(=O)[C@@H]2CC[C@@H](C)N2C(=O)C2=C(C(C)C)N3C(=N[C@@](C)(c4ccc(Cl)cc4)[C@H]3c3ccc(Cl)cc3)S2)CC1`, for which the remaining at 0.5 h, 1 µM in [1] came to 13%.

Turning to `CC[C@@H]1CC[C@@H](C(=O)N2CCN(C(C)=O)[C@@H](C)C2)N1C(=O)C1=C(C(C)C)N2C(=N[C@@](C)(c3ccc(Cl)cc3)[C@H]2c2ccc(Cl)cc2)S1`, in data set [1], the remaining at 0.5 h, 1 µM turned out to be 54%.

With `CC(=O)N1CCN(C(=O)[C@@H]2CC[C@@H](C)N2C(=O)C2=C(C(C)C)N3C(=N[C@@](C)(c4ccc(Cl)cc4)[C@H]3c3ccc(Cl)cc3)S2)C[C@@H]1C`, the remaining at 0.5 h, 1 µM in data set [1] turned out to be 65%.

In the case of `CC(C)C1=C(C(=O)N2[C@H](C)CC[C@H]2C(=O)N(C)C)SC2=N[C@@](C)(c3ccc(Cl)cc3)[C@@H](c3ccc(Cl)cc3)N21`, the remaining at 0.5 h, 1 µM in data set [1] stood at 53%.

On to `CC[C@@H]1CC[C@@H](C(=O)N2CCN(C)[C@H](C)C2)N1C(=O)C1=C(C(C)C)N2C(=N[C@@](C)(c3ccc(Cl)cc3)[C@H]2c2ccc(Cl)cc2)S1`, for which the remaining at 0.5 h, 1 µM in data set [1] was 76%.

As to `CC(C)C1=C(C(=O)N2[C@H](C)CC[C@H]2C(=O)N2CCN(C)[C@@H](C)C2)SC2=N[C@@](C)(c3ccc(Cl)cc3)[C@@H](c3ccc(Cl)cc3)N21`, in [1], the remaining at 0.5 h, 1 µM came out at 63%.

As for `CC[C@H]1CC[C@@H](C(=O)N(C)C)N1C(=O)C1=C(C(C)C)N2C(=N[C@@](C)(c3ccc(Cl)cc3)[C@H]2c2ccc(Cl)cc2)S1`, the remaining at 0.5 h, 1 µM in data set [1] amounted to 47%.

`CC[C@@H]1CC[C@@H](C(=O)N2CCN(C)CC2)N1C(=O)C1=C(C(C)C)N2C(=N[C@@](C)(c3ccc(Cl)cc3)[C@H]2c2ccc(Cl)cc2)S1`: the remaining at 0.5 h, 1 µM in data set [1] came out at 50%.

Turning to `CC[C@@H]1CC[C@@H](C(=O)N2CCN(C(C)=O)[C@H](C)C2)N1C(=O)C1=C(C(C)C)N2C(=N[C@@](C)(c3ccc(Cl)cc3)[C@H]2c2ccc(Cl)cc2)S1`, the figures for the concentration at 6 h in [2] and in data set [6] were 25200 ng/mL and 48200 ng/mL, respectively. The concentration at 4 h in data set [3] was 31200 ng/mL; in data set [8], 46400 ng/mL. The concentration at 2 h in data set [4] was determined as 32700 ng/mL; in data set [10], 68400 ng/mL. The figures for the concentration at 1 h in [5] and in data set [9] were 31500 ng/mL and 59600 ng/mL, respectively. The same compound had a concentration at 24 h in [7] of 100 ng/mL. For the same compound, the AUC (commonly concentration integrated over time) in data set [11] came out at 737 µg·h/mL. Further, in data set [1], the remaining at 0.5 h, 1 µM was 59%.

For the compound `CC(C)C1=C(C(=O)N2[C@H](C)CC[C@H]2C(=O)N2CCN(C)C(C)(C)C2)SC2=N[C@@](C)(c3ccc(Cl)cc3)[C@@H](c3ccc(Cl)cc3)N21`, the remaining at 0.5 h, 1 µM in data set [1] stood at 84%.

As to `CC[C@@H]1CC[C@@H](C(=O)N(C)C)N1C(=O)C1=C(C(C)C)N2C(=N[C@@](C)(c3ccc(Cl)cc3)[C@H]2c2ccc(Cl)cc2)S1`, the remaining at 0.5 h, 1 µM in [1] came to 70%.

With `CC(C)C1=C(C(=O)N2[C@@H](C)CC[C@H]2C(=O)N(C)C)SC2=N[C@@](C)(c3ccc(Cl)cc3)[C@@H](c3ccc(Cl)cc3)N21`, the remaining at 0.5 h, 1 µM in data set [1] was found to be 39%.

As for `CC(C)C1=C(C(=O)N2CCC[C@H]2C(=O)N(C)C)SC2=N[C@@](C)(c3ccc(Cl)cc3)[C@@H](c3ccc(Cl)cc3)N21`, the remaining at 0.5 h, 1 µM in data set [1] worked out at 9%.

With `CC(C)C1=C(C(=O)N2[C@H](C)CC[C@H]2C(=O)N2CCN(C)[C@H](C)C2)SC2=N[C@@](C)(c3ccc(Cl)cc3)[C@@H](c3ccc(Cl)cc3)N21`, the results for the concentration at 24 h in [12] and in data set [7] were 4300 ng/mL and 300 ng/mL, respectively. Also, the concentration at 6 h stood at 27500 ng/mL in data set [2] and 5700 ng/mL in [6]. In addition, the results for the concentration at 4 h in data set [3] and in [8] were 27900 ng/mL and 7500 ng/mL, respectively. The values for the concentration at 2 h in data set [4] and in [10] were 23300 ng/mL and 7800 ng/mL, respectively. Besides, the concentration at 1 h is 18900 ng/mL in data set [5] and 6900 ng/mL in data set [9]. The compound also registered an AUC in [11] of 93.1 µg·h/mL. In addition, the remaining at 0.5 h, 1 µM in data set [1] is 74%.

`CC[C@@H]1CC[C@@H](C(=O)N2CCOCC2)N1C(=O)C1=C(C(C)C)N2C(=N[C@@](C)(c3ccc(Cl)cc3)[C@H]2c2ccc(Cl)cc2)S1`: the remaining at 0.5 h, 1 µM in data set [1] was determined as 6%.
